# BindingDB's records for doi:10.1021/jm010131q (National Center For Genetic Engineering and Biotechnology …, 2002)
# Assays:
# [1] = target: Bifunctional dihydrofolate reductase-thymidylate synthase (Plasmodium falciparum (isolate K1 / Thailand), UniProt P13922); assay: Inhibition of the wild-type dihydrofolate reductase (DHFR)
# Outline: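 Assay at 25 °C: 50 mM TES pH 7.0, 75 mM β-mercaptoethanol, 1 mg/mL BSA, 100 µM H2folate and 100 µM NADPH. NADPH oxidation followed at 340 nm. Ki derived from IC50 as Ki(1+[S]/Km), assuming competitive inhibition.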
# [2] = Antiplasmodial activity IC50 against Plasmodium falciparum K1CB1 DHFR double-mutant ([…])
# Bifunctional dihydrofolate reductase-thymidylate synthase, sequence (P13922 whole entry): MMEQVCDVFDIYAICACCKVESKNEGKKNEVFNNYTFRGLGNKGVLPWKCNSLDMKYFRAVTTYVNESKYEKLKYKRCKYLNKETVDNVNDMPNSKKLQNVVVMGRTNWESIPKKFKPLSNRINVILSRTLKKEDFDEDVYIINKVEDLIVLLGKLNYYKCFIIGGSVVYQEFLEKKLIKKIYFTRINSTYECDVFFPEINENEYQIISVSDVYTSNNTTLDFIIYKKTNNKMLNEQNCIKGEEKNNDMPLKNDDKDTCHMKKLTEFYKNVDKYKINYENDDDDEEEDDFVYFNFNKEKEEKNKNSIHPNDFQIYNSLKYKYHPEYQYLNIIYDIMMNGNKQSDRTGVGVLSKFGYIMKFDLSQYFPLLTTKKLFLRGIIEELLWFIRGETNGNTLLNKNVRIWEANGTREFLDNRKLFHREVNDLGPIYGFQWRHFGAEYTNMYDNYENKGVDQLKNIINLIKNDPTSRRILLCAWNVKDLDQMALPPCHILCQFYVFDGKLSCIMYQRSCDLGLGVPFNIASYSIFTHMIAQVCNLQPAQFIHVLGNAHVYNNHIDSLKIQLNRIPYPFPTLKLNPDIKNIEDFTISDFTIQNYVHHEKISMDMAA
Structure (SMILES),Ki [1] [µM],IC50 [2] [µM]
Cc1nc(N)nc(N)c1-c1ccc(Cl)cc1,0.002,60.1
COC(=O)CCCc1nc(N)nc(N)c1-c1ccc(Cl)cc1,–,22.3
CCc1nc(N)nc(N)c1-c1ccc(OC)cc1,0.0009,> 25
CCc1nc(N)nc(N)c1-c1ccc(Cl)c(Cl)c1,–,17.4
Nc1nc(N)c(-c2cccc(Cl)c2)c(CCCc2ccccc2)n1,–,3
CCc1nc(N)nc(N)c1-c1ccccc1,–,3.3
Cc1nc(N)nc(N)c1-c1ccccc1,0.0109,30.8
Nc1nc(N)c(-c2ccccc2)c(CCCc2ccccc2)n1,–,2.3
"COC(=O)CCCc1nc(N)nc(N)c1-c1ccccc1 [4-(2,6-Diamino-5-phenyl-pyrimidin-4-yl)-butyric acid methyl ester]",–,31.3
"COC(=O)CCCc1nc(N)nc(N)c1-c1cccc(Cl)c1 [4-[2,6-Diamino-5-(3-chloro-phenyl)-pyrimidin-4-yl]-butyric acid methyl ester]",–,36.3
"CCc1nc(N)nc(N)c1-c1ccc(Cl)cc1Cl [5-(2,4-Dichloro-phenyl)-6-ethyl-pyrimidine-2,4-diamine]",0.0126,22.5
"CCOc1c(Br)cc(-c2c(N)nc(N)nc2CC)cc1Br [5-(3,5-Dibromo-4-ethoxy-phenyl)-6-ethyl-pyrimidine-2,4-diamine]",0.007,17.4
"COc1ccc(CCCc2nc(N)nc(N)c2-c2cccc(Cl)c2)cc1 [5-(3-Chloro-phenyl)-6-[3-(4-methoxy-phenyl)-propyl]-pyrimidine-2,4-diamine]",–,2.7
"Nc1ncc(-c2cccc(Cl)c2)c(N)n1 [5-(3-Chloro-phenyl)-pyrimidine-2,4-diamine]",0.0063,8.8
"Nc1nc(N)c(-c2cccc(Cl)c2)c(CCOCCCOc2ccccc2)n1 [5-(3-chlorophenyl)-6-[2-(3-phenoxypropoxy)ethyl]pyrimidine-2,4-diamine]",–,3.3
"CCc1nc(N)nc(N)c1-c1cccc(Cl)c1 [5-(3-chlorophenyl)-6-ethylpyrimidine-2,4-diamine]",–,1.3

Structure (SMILES),Ki [1] [µM],IC50 [2] [µM]
"Cc1nc(N)nc(N)c1-c1cccc(Cl)c1 [5-(3-chlorophenyl)-6-methylpyrimidine-2,4-diamine]",–,4.8
"COc1cc(Cc2cnc(N)nc2N)cc(OC)c1OCc1ccccc1 [5-(4-Benzyloxy-3,5-dimethoxy-benzyl)-pyrimidine-2,4-diamine]",0.0042,30.1
"Nc1nc(N)c(-c2ccc(Cl)cc2)c(CCCc2ccccc2)n1 [5-(4-Chloro-phenyl)-6-(3-phenyl-propyl)-pyrimidine-2,4-diamine]",–,10.6
"CCc1nc(N)nc(N)c1-c1ccc(Br)cc1 [5-(4-bromophenyl)-6-ethylpyrimidine-2,4-diamine]",0.0003,25
"Nc1ncc(-c2ccc(Cl)cc2)c(N)n1 [5-(4-chlorophenyl)pyrimidine-2,4-diamine]",0.0024,26.2
"CCc1nc(N)nc(N)c1-c1ccc(C(C)(C)C)cc1 [5-(4-tert-butylphenyl)-6-ethylpyrimidine-2,4-diamine]",0.0006,3.9
"CCc1nc(N)nc(N)c1-c1ccc2c(c1)OCO2 [5-Benzo[1,3]dioxol-5-yl-6-ethyl-pyrimidine-2,4-diamine]",–,21.5
"CCc1nc(N)nc(N)c1-c1ccc(-c2ccccc2)cc1 [5-Biphenyl-4-yl-6-ethyl-pyrimidine-2,4-diamine]",0.188,4.4
"Nc1ncc(-c2ccccc2)c(N)n1 [5-Phenyl-pyrimidine-2,4-diamine]",–,19.4
"COc1cc(Cc2cnc(N)nc2N)ccc1OCc1cc(OC)c(OC)c(OC)c1 [5-[3-Methoxy-4-(3,4,5-trimethoxy-benzyloxy)-benzyl]-pyrimidine-2,4-diamine]",0.0006,27.8
"COc1cc(Cc2cnc(N)nc2N)ccc1OCCCc1ccccc1 [5-[3-Methoxy-4-(3-phenyl-propoxy)-benzyl]-pyrimidine-2,4-diamine]",0.0018,11.7
"CCc1nc(N)nc(N)c1-c1ccc(OCc2ccc(Cl)cc2Cl)c(OC)c1 [5-[4-(2,4-Dichloro-benzyloxy)-3-methoxy-phenyl]-6-ethyl-pyrimidine-2,4-diamine]",0.001,> 50
"COc1cc(COc2cc(Cc3cnc(N)nc3N)ccc2OCc2ccccc2)cc(OC)c1OC [5-[4-Benzyloxy-3-(3,4,5-trimethoxy-benzyloxy)-benzyl]-pyrimidine-2,4-diamine]",0.0121,17.5
"Nc1ncc(Cc2ccc(OCCCOc3cc(Cl)c(Cl)cc3Cl)cc2)c(N)n1 [5-{4-[3-(2,4,5-Trichloro-phenoxy)-propoxy]-benzyl}-pyrimidine-2,4-diamine]",0.0009,3.5
"CCc1nc(N)nc(N)c1-c1ccc(C)cc1 [6-ethyl-5-(4-methylphenyl)pyrimidine-2,4-diamine]",–,12.7
"CCCCCCc1nc(N)nc(N)c1-c1ccccc1 [6-hexyl-5-phenylpyrimidine-2,4-diamine]",–,1.3
